Laboratory results taken from ChEMBL document CHEMBL3259678 (ACS Med Chem Lett, 2014).
pEC50, pIC50, pKi: −log10 of the molar value. Activity calls are given as the source filed them. No cut-off for these calls is given here.

Columns and labels:
[1] = biological target: T1, Proteasome subunit beta type-8 (Homo sapiens) (UniProt P28062); assay: (§1) Inhibition of immunoproteasome-20S subunit beta5i in human PBMC assessed as substrate hydrolysis using suc-LLVY-AMC as substrate measured for 120 mins by fluorescence analysis
T1 sequence (whole entry): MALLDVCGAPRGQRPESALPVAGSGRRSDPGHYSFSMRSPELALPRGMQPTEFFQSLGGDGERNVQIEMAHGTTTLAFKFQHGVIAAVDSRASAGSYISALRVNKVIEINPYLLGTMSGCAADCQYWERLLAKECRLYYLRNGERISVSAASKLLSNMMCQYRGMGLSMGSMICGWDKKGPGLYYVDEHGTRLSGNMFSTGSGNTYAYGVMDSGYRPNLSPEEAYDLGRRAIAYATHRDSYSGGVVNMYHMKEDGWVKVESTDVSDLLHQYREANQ

[2] = biological target: T2, Proteasome subunit beta type-8 (Homo sapiens, UniProt P28062); assay: as §1
T2 sequence (P28062 whole entry): T1 sequence (whole entry)

[3] = biological target: T1, Proteasome subunit beta type-8 (Homo sapiens); assay: Ratio of Kinact to Ki for immunoproteasome-20S subunit beta5i in human PBMC using suc-LLVY-AMC as substrate measured for 120 mins by fluorescence analysis
Procedure, shortened: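 Progress curves of hu i-20S suc-LLVY-AMC hydrolysis recorded at several inhibitor concentrations. kobs for each curve fitted to equation I. kobs plotted against inhibitor concentration and fitted hyperbolically (two-step mechanism) to give kinact/KI.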

Homo sapiens [4] = organism: Homo sapiens; assay: Inhibition of constitutive proteasome 20S subunit beta5c in human RBC assessed as substrate hydrolysis using suc-LLVY-AMC as substrate measured for 120 mins by fluorescence analysis
[5] = biological target: T1, Proteasome subunit beta type-8 (Homo sapiens); assay: Inhibition of immunoproteasome-20S subunit beta5i in human PBMC assessed as substrate hydrolysis using suc-LLVY-AMC as substrate by fluorescence analysis; conditions: TDE = time-dependent effect
Procedure, shortened: (§2)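 Purified human i-20S preincubated with inhibitor for 15 min before suc-LLVY-AMC was added; inhibitor ranged from 9.8 nM to 100 μM. AMC fluorescence release read. IC50 from the concentration–response; where β2i/β1i inhibition exceeded 80% at 100 μM, IC50 was also determined.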

Homo sapiens [6] = organism: Homo sapiens; assay: Ratio of Kinact/Ki for immunoproteasome-20S subunit beta5i in human PBMC to Kinact/Ki for constitutive proteasome 20S subunit beta5c in human RBC
[7] = Half life of the compound in RPMI medium at 75 uM by UPLC/MS analysis; type: physicochemical
Procedure, shortened: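 Stability measured in tissue culture medium; reported as t1/2 in minutes.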

[8] = biological target: T1, Proteasome subunit beta type-8 (Homo sapiens); assay: Inhibition of immunoproteasome 20S subunit beta5i in human Karpas 1106p cell extract at 1 uM
Procedure, shortened: (§3)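 Cell-free extracts of Karpas 1106p cells incubated with inhibitor at various concentrations. β5i activity in the lysate then measured; reported as percent inhibition at each concentration.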

[9] = biological target: T1, Proteasome subunit beta type-8 (Homo sapiens); assay: Inhibition of immunoproteasome 20S subunit beta5i in human Karpas 1106p cell extract at 10 uM; procedure, shortened: as §3
[10] = biological target: T1, Proteasome subunit beta type-8 (Homo sapiens); assay: Inhibition of immunoproteasome 20S subunit beta5i in human Karpas 1106p cell extract at 100 uM; procedure, shortened: as §3
26S proteasome = assay: Inhibition of chymotrypsin-like activity of 26S proteasome in intact human Karpas 1106p cells assessed as substrate hydrolysis using Suc-LLVY-(D)-aminoluciferin as substrate after 3 hrs by cell-based Proteasome-Glo assay
Procedure, shortened: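 Intact Karpas 1106p cells, a human lymphoma line that expresses i-20S constitutively without IFN-γ or TNF-α stimulation. 26S proteasome activity read by cell-based Proteasome-Glo luminescence over a range of inhibitor concentrations. EC50 derived from the dose–response.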

[11] = biological target: T1, Proteasome subunit beta type-8 (Homo sapiens); assay: Inhibition of immunoproteasome 20S subunit beta5i in human Karpas 1106p cells assessed as accumulation of polyubiquitinylated proteins at 2.5 to 25 uM after 4 hrs by western blot analysis; type: cell-based
Procedure, shortened: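 Karpas 1106p cells treated with inhibitor at the indicated concentrations for 4 h at 37 °C. Polyubiquitinated proteins then detected by Western blot.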

[12] = biological target: T1, Proteasome subunit beta type-8 (Homo sapiens); conditions: 1 nM
[13] = biological target: T1, Proteasome subunit beta type-8 (Homo sapiens); conditions: 10 to 100 nM
[14] = biological target: T2, Proteasome subunit beta type-8; assay: Inhibition of immunoproteasome-20S subunit beta5i in human PBMC assessed as substrate hydrolysis using suc-LLVY-AMC as substrate preincubated for 15 mins prior to substrate challenge measured for 120 mins by fluorescence analysis; procedure, shortened: as §2

| Compound | Kinact [1] | pKi [2] | Ratio [3] | Ratio (Homo sapiens [4]) | inhibition [5] | Ratio (Homo sapiens [6]) | half-life at 75 µM [7] | inhibition [8] | inhibition [9] | inhibition [10] | pEC50 (26S proteasome) | inhibition [11] | inhibition [12] | inhibition [13] | pIC50 [14] |
| --- | --- | --- | --- | --- | --- | --- | --- | --- | --- | --- | --- | --- | --- | --- | --- |
| CC(=O)N[C@@H](Cc1ccccc1)C(=O)Nc1ccc(-c2nsc(=O)o2)cc1 | 0.0001 s⁻¹ | 6.28 | 193 M⁻¹ s⁻¹ | 0.13 M⁻¹ s⁻¹ | tde | 1490 | – | – | – | – | – | – | – | – | – |
| O=c1oc(-c2cccc([N+](=O)[O-])c2)ns1 | 0.00038 s⁻¹ | 6.38 | 913 M⁻¹ s⁻¹ | 10.3 M⁻¹ s⁻¹ | tde | 89 | – | – | – | – | – | – | – | – | – |
| O=c1oc(-c2cccc(CN3CCOCC3)c2)ns1 | 0.00026 s⁻¹ | 5.92 | 214 M⁻¹ s⁻¹ | 2.3 M⁻¹ s⁻¹ | tde | 93 | – | – | – | – | – | – | – | – | – |
| O=c1oc(-c2cccc(-c3ccccc3)c2)ns1 | 0.001 s⁻¹ | 5.22 | 168 M⁻¹ s⁻¹ | 0.4 M⁻¹ s⁻¹ | tde | 420 | – | – | – | – | – | – | – | – | – |
| CC(=O)Nc1cccc(-c2nsc(=O)o2)c1 | – | – | 83 M⁻¹ s⁻¹ | 3.2 M⁻¹ s⁻¹ | – | 26 | 1.36 h | 60% | > 90% | Active | 5.38 | Active | – | – | – |
| [N-]=[N+]=Nc1ccc(-c2nsc(=O)o2)cc1 | 0.00092 s⁻¹ | 5.46 | 263 M⁻¹ s⁻¹ | 23.7 M⁻¹ s⁻¹ | tde | 11 | – | – | – | – | – | – | – | – | – |
| O=c1oc(-c2cccc(F)c2)ns1 | – | – | 20 M⁻¹ s⁻¹ | 13.2 M⁻¹ s⁻¹ | – | 1.5 | – | – | – | – | – | – | – | – | – |
| CC(=O)N[C@H](Cc1ccccc1)C(=O)Nc1cccc(-c2nsc(=O)o2)c1 | – | – | 6.6 M⁻¹ s⁻¹ | 0.34 M⁻¹ s⁻¹ | – | 19 | – | – | – | – | – | – | – | – | – |
| O=c1oc(-c2ccc3[nH]ccc3c2)ns1 | 0.00026 s⁻¹ | 5.96 | 225 M⁻¹ s⁻¹ | 0.13 M⁻¹ s⁻¹ | tde | 1730 | – | – | – | – | – | – | – | – | – |
| O=c1oc(-c2ccccc2)ns1 | 0.00093 s⁻¹ | 5.10 | 118 M⁻¹ s⁻¹ | 14.8 M⁻¹ s⁻¹ | tde | 8 | – | – | – | – | – | – | – | – | – |
| O=c1oc(-c2ccccc2C(F)(F)F)ns1 | 0.00033 s⁻¹ | 5.74 | 187 M⁻¹ s⁻¹ | 1.6 M⁻¹ s⁻¹ | tde | 117 | – | – | – | – | – | – | – | – | – |
| CC(=O)N[C@H](Cc1ccccc1)C(=O)Nc1ccc(-c2nsc(=O)o2)cc1 | 0.00053 s⁻¹ | 5.46 | 151 M⁻¹ s⁻¹ | 0.7 M⁻¹ s⁻¹ | – | 215 | 0.878 h | 40% | 65% | Active | 4.81 | Active | – | – | – |
| CC(C)C[C@H](NC(=O)[C@H](Cc1ccccc1)NC(=O)c1cnccn1)B(O)O | – | – | – | – | – | – | – | – | – | – | – | – | 58% | 90% | – |
| Cc1sc(-c2nsc(=O)o2)cc1[N+](=O)[O-] | 0.00077 s⁻¹ | 6.12 | 1010 M⁻¹ s⁻¹ | 10.1 M⁻¹ s⁻¹ | – | 100 | – | – | – | – | – | – | – | – | 6.66 |
| O=c1oc(-c2cc(O)c(O)c(O)c2)ns1 | 0.00042 s⁻¹ | 5.77 | 239 M⁻¹ s⁻¹ | 1.4 M⁻¹ s⁻¹ | tde | 171 | – | – | – | – | – | – | – | – | – |
| O=c1oc(-c2ccccn2)ns1 | 0.00025 s⁻¹ | 5.70 | 129 M⁻¹ s⁻¹ | 0.2 M⁻¹ s⁻¹ | – | 645 | – | – | – | – | – | – | – | – | – |
| O=c1oc(-c2ccc(-c3ccccc3)cc2)ns1 | 0.00154 s⁻¹ | 5.85 | 1090 M⁻¹ s⁻¹ | 0.23 M⁻¹ s⁻¹ | – | 4750 | – | – | – | – | – | – | – | – | – |
| CC(C)(C)OC(=O)Nc1ccc(-c2nsc(=O)o2)cc1 | 0.00037 s⁻¹ | 5.96 | 341 M⁻¹ s⁻¹ | 2.4 M⁻¹ s⁻¹ | – | 142 | – | – | – | – | – | – | – | – | – |
